Laboratory results published in ChEMBL document CHEMBL3421565, “β-D-2'-C-Methyl-2,6-diaminopurine Ribonucleoside Phosphoramidates are Potent and Selective Inhibitors of Hepatitis C Virus (HCV) and Are Bioconverted Intracellularly to Bioactive 2,6-Diaminopurine and Guanosine 5'-Triphosphate Forms” (J Med Chem, 2015).
pIC50: −log10 of the molar value. Activity calls are given as the source filed them. No cut-off for these calls is given here.

Legend:
[1] = (§1) Inhibition of HCV C-terminal His-tagged NS5Bdelta21 enzyme assessed as reduction in NS5B-mediated RNA polymerization using [32P]-GpG primer, RNA template and rNTP nucleotide mix incubated for 120 mins by PAGE method; design: species or system Hepacivirus hominis
Summary of the method: (§2)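 Purified NS5BΔ21 (C-terminal His tag), 1 μM, at 30 °C with 1 μM 20-mer RNA template and 1 μM ³²P-GpG primer. Buffer was 40 mM Tris pH 7.5, 6 mM NaCl, 2 mM MgCl₂. Started with 10 μM NTP mix, 1 μM competing NTP and triphosphate inhibitor at 0–100 μM. Products run on 20% denaturing PAGE and quantified; IC₅₀ calculated.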

Hepacivirus hominis [2] = experiment: as §1; summary of the method: as §2
Hepacivirus hominis [3] = experiment: Inhibition of HCV C-terminal His-tagged NS5Bdelta21 enzyme assessed as induction of pausing at sites of AMP incorporation during NS5B-mediated RNA polymerization using [32P]-GpG primer, RNA template and rNTP nucleotide mix incubated for 120 mins by PAGE method
Summary of the method: as §2, with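 “μM. Stopped at 120 min with EDTA/formamide.” for “μM.”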

Hepatocyte [4] = experiment: (§3) Drug level in human primary hepatocytes treated with 50 uM Ethyl 3-(2-(((R)-(((2R,3R,4R,5R)-5-(2,6-Diamino-9H-purin-9-yl)-3,4-dihydroxy-4-methyltetrahydrofuran-2-yl)methoxy)(((S)-1-ethoxy-1-oxopropan-2-yl)amino)phosphoryl)oxy)phenyl)-propanoate assessed as compound formation incubated for 4 hrs at 37 degC by LC-MS/MS method; type: ADME, cell-based
Summary of the method: (§4)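 Freshly plated primary human hepatocytes seeded at 1 × 10⁶ per well and acclimated overnight, then given 50 μM compound for 4 h at 37 °C. After two ice-cold PBS washes, extraction ran overnight at −20 °C in 70% methanol with 20 nM ddATP. Dried extracts went to LC–MS/MS for intracellular metabolites, as three replicates from one plate, ±SD.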

[5] = as §3, with “HuH7 cells” for “primary hepatocytes”; type: ADME, cell-based; details: huh-7, 4 h
Summary of the method: (§5)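 Huh-7 cells seeded at 1 × 10⁶ per well and exposed to 50 μM compound after attachment, 4 h at 37 °C. Cells washed twice with ice-cold PBS, then extracted overnight at −20 °C in 70% methanol containing 20 nM ddATP. Supernatants were dried and analysed by LC–MS/MS for parent nucleoside and its mono-, di- and triphosphates (pmol/10⁶ cells).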

Hepatocyte [6] = experiment: Drug level in human primary hepatocytes treated with 50 uM beta-D-2,6-diaminopurine nucleoside assessed as compound formation incubated for 4 hrs at 37 degC by LC-MS/MS method; type: ADME, cell-based; summary of the method: as §4
[7] = Drug level in human HuH7 cells treated with 50 uM beta-D-2,6-diaminopurine nucleoside assessed as compound formation incubated for 4 hrs at 37 degC by LC-MS/MS method; type: ADME, cell-based; details: huh-7, 4 h; summary of the method: as §5
[8] = (§6) Drug level in human HuH7 cells treated with 50 uM Isopropyl 3-(2-(((S)-(((2R,3S,4R,5R)-5-(2,6-Diamino-9H-purin-9-yl)-3,4-dihydroxy-4-methyltetrahydrofuran-2-yl)methoxy)-(((S)-1-isopropoxy-1-oxopropan-2-yl)amino)phosphoryl)oxy)-phenyl)propanoate 15c(Sp) and Isopropyl 3-(2-(((R)-(((2R,3S,4R,5R)-5-(2,6-Diamino-9H-purin-9-yl)-3,4-dihydroxy-4-methyltetrahydrofuran-2-yl)methoxy)(((S)-1-isopropoxy-1-oxopropan-2-yl)amino)phosphoryl)oxy)phenyl)propanoate assessed as compound formation incubated for 4 hrs at 37 degC by LC-MS/MS method; type: ADME, cell-based; details: huh-7, 4 h; summary of the method: as §5
Hepatocyte [9] = experiment: as §6, with “primary hepatocytes” for “HuH7 cells”; type: ADME, cell-based; summary of the method: as §4

In the case of `C[C@@]1(O)[C@H](O)[C@@H](COP(=O)(O)OP(=O)(O)OP(=O)(O)O)O[C@H]1n1cnc2c(N)nc(N)nc21`, the pIC50 [1] was 5.47, the inhibition (Hepacivirus hominis [2]) was “Dose-dependent effect” and the inhibition (Hepacivirus hominis [3]) was “Active”. For the same compound, the Drug metabolism (Hepatocyte [4]) was “metabolite_detected”, the Drug metabolism [5] was “metabolite_detected” and the Drug metabolism (Hepatocyte [6]) was “metabolite_detected”. The Drug metabolism [7] was “metabolite_detected”, the Drug metabolism [8] was “metabolite_detected” and the Drug metabolism (Hepatocyte [9]) was “metabolite_detected”.
